Source: ChEMBL document CHEMBL4145601, “Novel Nitric Oxide Donors of Phenylsulfonylfuroxan and 3-Benzyl Coumarin Derivatives as Potent Antitumor Agents” (ACS Med Chem Lett, 2018)
pIC50: −log10 of the molar value. Activity calls are given as the source filed them. The calls are words filed in the database; no cut-off is given here.

Tests used:
WI-38 = test: Cytotoxicity against human WI38 cells after 72 hrs by MTS assay; assay type: cell-based; conditions: WI-38, 72 h
In short: (§1)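 Non-tumour human cells were HUVEC (umbilical vein endothelial), T29 (immortalized, nontumorigenic ovarian epithelial), WI-38 (lung fibroblasts) and MCF-10A (nontumorigenic breast epithelial). Viability was read by tetrazolium assay. IC50 is the mean of triplicate determinations.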

MCF-10A = test: Cytotoxicity against human MCF10A cells after 72 hrs by MTS assay; assay type: cell-based; in short: as §1
HeLa = test: Antiproliferative activity against human HeLa cells after 48 hrs by MTT assay; assay type: functional, cell-based
In short: (§2)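 Human tumour lines were HeLa (cervical), SKOV3, OVCA429, OVCA433 and A2780 (ovarian), A549 (non-small cell lung), MDA-MB-231 and MCF-7 (breast), and KB (oral epidermoid). Antiproliferation was read by MTT assay. IC50 is the mean of triplicate determinations.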

SK-OV-3 = test: Antiproliferative activity against human SKOV3 cells after 48 hrs by MTT assay; assay type: functional, cell-based; conditions: SK-OV-3, 48 h; in short: as §2
A549 = test: Antiproliferative activity against human A549 cells after 48 hrs by MTT assay; assay type: functional, cell-based; conditions: A549, 48 h; in short: as §2
[1] = Antiproliferative activity against human OVCA429 cells after 48 hrs by MTT assay; assay type: functional, cell-based; conditions: OVCA429, 48 h; in short: as §2
[2] = Antiproliferative activity against human OVCA433 cells after 48 hrs by MTT assay; assay type: functional, cell-based; conditions: OVCA433, 48 h; in short: as §2
A2780 [3] = test: Antiproliferative activity against human A2780 cells after 48 hrs by MTT assay; assay type: functional, cell-based; conditions: A2780, 48 h; in short: as §2
MCF7 = test: Antiproliferative activity against human MCF7 cells after 48 hrs by MTT assay; assay type: functional, cell-based; conditions: MCF7, 48 h; in short: as §2
KB = test: Antiproliferative activity against human KB cells after 48 hrs by MTT assay; assay type: functional, cell-based; in short: as §2
MV4-11 = test: Antiproliferative activity against human MV411 cells after 72 hrs by MTS assay; assay type: functional, cell-based; conditions: MV4-11, 72 h
In short: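 Human myeloid leukaemia MV-4-11 cells; antiproliferation read by MTS assay. IC50 is the mean of triplicate determinations.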

MM1.S = test: Antiproliferative activity against human MM1S cells after 72 hrs by MTS assay; assay type: functional, cell-based
[4] = Antiproliferative activity against human A2780/CDDP cells after 48 hrs by MTT assay; assay type: functional, cell-based
In short: (§3)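 Drug-resistant human tumour lines were A2780/CDDP (cisplatin-resistant ovarian), MDA-MB-231/Gem (gemcitabine-resistant breast), MCF-7/ADR and KB-V. Antiproliferation was read by MTT assay. IC50 is the mean of triplicate determinations.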

NCI/ADR-RES = test: Antiproliferative activity against human MCF7/ADR cells after 48 hrs by MTT assay; assay type: functional, cell-based; in short: as §3
[5] = Antiproliferative activity against human KBV cells after 48 hrs by MTT assay; assay type: functional, cell-based; in short: as §3
HUVEC = test: Cytotoxicity against HUVEC after 48 hrs by MTT assay; assay type: cell-based; conditions: Homo sapiens; in short: as §1
[6] = Cytotoxicity against human T29 cells after 48 hrs by MTT assay; assay type: cell-based; conditions: T29, 48 h; in short: as §1
[7] = Drug metabolism in human A2780 cells assessed as nitric oxide release at 100 uM after 150 mins by Griess assay; assay type: ADME, cell-based; conditions: a2780, 2.5 h
A2780 [8] = test: Induction of apoptosis in human A2780 cells assessed as increase in late apoptotic cells at 10 to 20 nM measured after 24 hrs by Annexin-V-FITC/propidium iodide staining based flow cytometric method; assay type: functional, cell-based
MDA-MB-231 = test: Antiproliferative activity against human MDA-MB-231 cells after 48 hrs by MTT assay; assay type: functional, cell-based; conditions: MDA-MB-231, 48 h
[9] = Antiproliferative activity against human MDA-MB-231/Gem cells after 48 hrs by MTT assay; assay type: functional, cell-based
[10] = Selectivity ratio of IC50 for human A2780 cells to IC50 for A2780/CDDP cells; assay type: functional
In short: (§4)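 Selectivity ratio = IC50 in the drug-sensitive parent line / IC50 in its resistant subline (A2780 vs A2780/CDDP, MDA-MB-231 vs MDA-MB-231/Gem, MCF-7 vs MCF-7/ADR, KB vs KB-V). Each IC50 came from MTT assays, mean of triplicates.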

[11] = Selectivity ratio of IC50 for human MDA-MB-231 cells to IC50 for MDA-MB-231/Gem cells; assay type: functional; in short: as §4
[12] = Selectivity ratio of IC50 for human MCF7 cells to IC50 for MCF7/ADR cells; assay type: functional; in short: as §4
[13] = Selectivity ratio of IC50 for human KB cells to IC50 for KBV cells; assay type: functional; in short: as §4
[14] = molecular target: Dual specificity mitogen-activated protein kinase kinase; MEK1/2 (Homo sapiens) (UniProt P36507+Q02750); test: Inhibition of MEK (unknown origin); assay type: protein assay
A2780 [15] = test: Antiproliferative activity against human A2780 cells at 50 nM after 48 hrs in presence of scavenger c-PTIO by MTT assay; assay type: functional, cell-based
In short: (§5)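 A2780 and A2780/CDDP cells were exposed to compound at 50 nM together with a series of concentrations of the NO scavenger c-PTIO. Antiproliferation was measured and reported as mean ± SEM of two independent experiments.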

Homo sapiens = organism: Homo sapiens; test: Antiproliferative activity against human A2780/CDDP cells at 50 nM after 48 hrs in presence of scavenger c-PTIO by MTT assay; assay type: functional, cell-based; in short: as §5
A2780 [16] = test: Induction of apoptosis in human A2780 cells assessed as increase in early apoptotic cells at 10 to 20 nM measured after 24 hrs by Annexin-V-FITC/propidium iodide staining based flow cytometric method; assay type: functional, cell-based

Chain of Dual specificity mitogen-activated protein kinase kinase; MEK1/2 (Homo sapiens) (P36507 whole entry, looked up): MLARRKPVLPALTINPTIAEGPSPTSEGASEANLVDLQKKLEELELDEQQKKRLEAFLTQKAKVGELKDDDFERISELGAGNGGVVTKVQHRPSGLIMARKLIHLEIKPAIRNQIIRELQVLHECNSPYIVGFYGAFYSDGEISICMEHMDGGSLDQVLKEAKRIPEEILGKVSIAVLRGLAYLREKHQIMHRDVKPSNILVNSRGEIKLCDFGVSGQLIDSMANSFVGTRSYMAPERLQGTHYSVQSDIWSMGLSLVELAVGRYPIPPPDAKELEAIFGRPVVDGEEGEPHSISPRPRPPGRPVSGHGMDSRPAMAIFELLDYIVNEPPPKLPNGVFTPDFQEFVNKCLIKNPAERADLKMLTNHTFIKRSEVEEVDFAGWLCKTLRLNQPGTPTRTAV
Chain of Dual specificity mitogen-activated protein kinase kinase; MEK1/2 (Homo sapiens) (Q02750 whole entry, looked up): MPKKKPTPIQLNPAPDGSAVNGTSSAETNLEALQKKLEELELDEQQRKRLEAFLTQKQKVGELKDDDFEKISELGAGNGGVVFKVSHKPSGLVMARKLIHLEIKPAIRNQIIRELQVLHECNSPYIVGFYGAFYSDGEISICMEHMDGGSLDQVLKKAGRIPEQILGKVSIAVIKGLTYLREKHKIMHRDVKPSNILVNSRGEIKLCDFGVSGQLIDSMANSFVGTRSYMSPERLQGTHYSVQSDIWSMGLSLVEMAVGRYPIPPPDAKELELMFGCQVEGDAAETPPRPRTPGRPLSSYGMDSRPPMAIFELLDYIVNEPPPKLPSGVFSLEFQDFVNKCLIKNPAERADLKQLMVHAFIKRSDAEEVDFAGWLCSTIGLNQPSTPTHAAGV

| SMILES | pIC50 (HeLa) | pIC50 (SK-OV-3) | pIC50 (A549) | pIC50 (A2780 [3]) | pIC50 (MCF7) | pIC50 (KB) | pIC50 (MV4-11) | pIC50 (MM1.S) | Drug metabolism [7] | pIC50 (MDA-MB-231) | pIC50 (WI-38) | pIC50 (MCF-10A) | pIC50 [1] | pIC50 [2] | pIC50 [4] | pIC50 (NCI/ADR-RES) | pIC50 [5] | pIC50 (HUVEC) | pIC50 [6] | pIC50 [9] | other results |
| --- | --- | --- | --- | --- | --- | --- | --- | --- | --- | --- | --- | --- | --- | --- | --- | --- | --- | --- | --- | --- | --- |
| Cc1cc(=O)oc2cc(OCCOc3no[n+]([O-])c3S(=O)(=O)c3ccccc3)ccc12 | 7.21 | 7.33 | 7.34 | 7.68 | 6.35 | 6.90 | 7.55 | 7.68 | Metabolite_Detected | – | 7.05 | 6.18 | 7.39 | 6.88 | 7.07 | 6.80 | 7.60 | 6.89 | 5.74 | – | Activity (A2780 [8]): Active |
| Cc1c(Cc2ccccc2)c(=O)oc2cc(OCCOc3no[n+]([O-])c3S(=O)(=O)c3ccccc3)ccc12 | 7.64 | 7.76 | 8.70 | 7.90 | 5.63 | 5.34 | 7.61 | 7.92 | Metabolite_Detected | 8.22 | < 4.70 | < 4.70 | 8.77 | 8.96 | 7.03 | 7.79 | 7.80 | 6.36 | < 5.30 | 7.60 | Ratio IC50 [10]: 0.1; Ratio IC50 [11]: 0.2; Ratio IC50 [12]: 144.2; Ratio IC50 [13]: 283.9; inhibition [14]: inactive |
| Cc1ccc(NC(=O)NCc2ccc3c(c2)CN(C2CCC(=O)NC2=O)C3=O)cc1Cl (stereo not drawn) | – | – | – | – | – | – | 9.52 | – | – | – | < 4.70 | 8.30 | – | – | – | – | – | – | – | – | – |

More lines, main results first:

| pIC50 (HeLa) | pIC50 (SK-OV-3) | pIC50 (A549) | pIC50 (A2780 [3]) | pIC50 (MCF7) | pIC50 (KB) | pIC50 (MV4-11) | pIC50 (MM1.S) | Drug metabolism [7] | pIC50 (MDA-MB-231) | SMILES | pIC50 (WI-38) | pIC50 (MCF-10A) | pIC50 [1] | pIC50 [2] | pIC50 [4] | pIC50 (NCI/ADR-RES) | pIC50 [5] | pIC50 (HUVEC) | pIC50 [6] | pIC50 [9] | other results |
| --- | --- | --- | --- | --- | --- | --- | --- | --- | --- | --- | --- | --- | --- | --- | --- | --- | --- | --- | --- | --- | --- |
| 8.55 | 8.08 | 8.43 | 8.18 | 5.54 | 5.49 | 7.57 | 6.84 | Metabolite_Detected | 9.10 | Cc1c(Cc2ccc(F)cc2)c(=O)oc2cc(OCCOc3no[n+]([O-])c3S(=O)(=O)c3ccccc3)ccc12 | < 4.70 | < 4.70 | 8.41 | 8.48 | 7.64 | 8.29 | 7.96 | 6.57 | < 5.30 | 8.16 | Ratio IC50 [10]: 0.3; Ratio IC50 [11]: 0.1; Ratio IC50 [12]: 559.4; Ratio IC50 [13]: 294; Activity (A2780 [15]): inactive; Activity (Homo sapiens): inactive; inhibition [14]: inactive; Activity (A2780 [16]): Active |
| – | – | – | – | – | – | < 4.70 | – | – | – | Nc1cccc2c1CN(C1CCC(=O)NC1=O)C2=O (stereo not drawn) [LENALIDOMIDE] | < 4.70 | < 4.70 | – | – | – | – | – | – | – | – | – |
| 8.16 | 7.60 | 8.46 | 7.84 | 5.85 | 5.78 | 7.53 | 7.60 | Metabolite_Detected | 8.85 | COc1cc(OCCOc2no[n+]([O-])c2S(=O)(=O)c2ccccc2)ccc1C(=O)/C=C/c1ccc(F)cc1 | 6.25 | – | 8.40 | 8.18 | 7.47 | 7.32 | 8.00 | 6.44 | 5.46 | 7.03 | Ratio IC50 [10]: 0.4; Ratio IC50 [11]: 0.02; Ratio IC50 [12]: 29.5; Ratio IC50 [13]: 164.9; inhibition [14]: inactive; Activity (A2780 [16]): Active |
